Key:
Liver [1] = experiment: Drug uptake in Sprague-Dawley rat liver S9 fraction treated with (S)-Isopropyl 2-(((R)-(((2R,3S,5R)-5-(5-fluoro-2,4-dioxo-3,4-dihydropyrimidin-1(2H)-yl)-3-hydroxytetrahydrofuran-2-yl)methoxy)((2-methylbenzyl)oxy)phosphoryl)amino)propanoate at 20 ug/mL after 20 mins by HPLC-MS/MS analysis in absence of NADPH; type: ADME; conditions: s9, 20 min
Method in brief: (§1)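 Rat liver S9 (10 mg/mL) incubated with compound at 20 μg/mL. Parent, intermediate A and FdUMP followed over time by HPLC-MS/MS. Negative control run without NADPH.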

[2] = Half life in rat plasma by HPLC analysis; type: ADME, cell-free
Method in brief: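 Rat plasma, 37 °C. Compound added from a 2.5 mM stock, sampled at 0–24 h, quenched with MeOH. Analyzed by HPLC-UV at 267 nm (C8 column, MeOH:H2O 68:32). Triplicate samples.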

[3] = Cytotoxicity against human SMMC7721 cells assessed as reduction in cell viability after 72 hrs by MTT assay; type: functional, cell-based; conditions: SMMC-7721, 72 h
Method in brief: (§2)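 Cells in RPMI-1640 with 10% FBS, seeded at 4 × 10³ per well and attached for 24 h. Compound (DMSO ≤0.5% final) added for 72 h at 37 °C, 5% CO2. Viability read by MTT. IC50 set against 0.5% DMSO-treated cells taken as 100% viable. Mean of two independent experiments, each run in triplicate.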

[4] = Cytotoxicity against human LO2 cells assessed as reduction in cell viability after 72 hrs by MTT assay; type: cell-based; conditions: L02, 72 h; method in brief: as §2
[5] = Half life in human plasma by HPLC-MS/MS analysis; type: ADME, cell-free
Method in brief: (§3)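 Compound at 1 μg/mL final in dog or human plasma, 37 °C. Sampled at 0–24 h and quenched with ice-cold MeOH containing internal standard. Parent measured by LC-MS/MS in ESI negative mode; t1/2 calculated from percent remaining versus 0 h.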

[6] = Half life in dog plasma by HPLC-MS/MS analysis; type: ADME, cell-free, Canis lupus familiaris; method in brief: as §3
Liver [7] = experiment: Drug metabolism in phenobarbital/beta-napthoflavone treated Sprague-Dawley rat liver S9 fraction assessed as prodrug activation at 50 uM preincubated for 5 mins followed by NADPH addition measured up to 60 mins by HPLC-MS/MS analysis; type: ADME, subcellular; conditions: s9, 1 h
Method in brief: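 S9 prepared from livers of Sprague-Dawley rats dosed i.g. with phenobarbital/β-naphthoflavone for 3 days. Incubation: 100 mM KH2PO4 pH 7.4, 5 mg/mL S9, compound at 50 μM, 5 min preincubation at 37 °C, then 2 mM NADPH. Samples at 0–60 min, MeOH extraction, FdUMP (m/z 325→129) measured by HPLC-MS/MS. Triplicate.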

Liver [8] = experiment: Drug uptake in Sprague-Dawley rat liver S9 fraction treated with (S)-Isopropyl 2-(((R)-(((2R,3S,5R)-5-(5-fluoro-2,4-dioxo 3,4-dihydropyrimidin-1(2H)-yl)-3-hydroxytetrahydrofuran-2-yl)methoxy)((2-methylbenzyl)oxy)phosphoryl)amino)propanoate at 20 ug/mL preincubated for 5 mins followed by NADPH addition measured at 20 mins by HPLC-MS/MS analysis; type: ADME, subcellular; conditions: s9, 20 min; method in brief: as §1
H22 = experiment: Antitumor activity against mouse H22 cells implanted in KM mouse assessed as tumor growth inhibition at 60 mg/kg administered daily through oral gavage after 8 days; type: functional; conditions: 192 h
Method in brief: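 Syngeneic H22 hepatoma: 2 × 10⁶ cells injected s.c. in the axilla (0.9% saline) of female KM mice, n = 10 per group. From day 2, daily oral gavage for 8 days. Test agent given in 35% PEG400; sorafenib suspended in 0.5% CMC-Na. Tumor weight taken on day 8; inhibition rate calculated versus the vehicle group.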

Mus musculus = experiment: Toxicity in KM mouse implanted with mouse H22 cells assessed as body weight level at 60 mg/kg administered daily through oral gavage after 8 days (reference value: 22.1 +/- 0.8g); type: organism-based; conditions: in vivo, 192 h
Liver [9] = experiment: Cmax in Sprague-Dawley rat liver assessed as 5-FU formation at 23.62 mg/kg administered through oral gavage measured up to 24 hrs by HPLC-MS/MS analysis; type: ADME, organism-based; set-up: dose 23.62 mg/kg, route oral; conditions: in vivo
Method in brief: (§4)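 Male Sprague-Dawley rats (220 ± 20 g), single gavage of 0.096 mmol/kg. FDUR was dosed in H2O; the prodrugs were dosed in 20% hydroxypropyl-β-cyclodextrin. n = 3 per time point, sampled at 0.25–24 h. Plasma (EDTA-K2, cardiac puncture) and freeze-clamped liver were homogenized in 20 mM EDTA-K2/70% MeOH. Analytes measured by HPLC-MS/MS in ESI negative mode.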

Liver [10] = experiment: Cmax in Sprague-Dawley rat liver assessed as FdUMP formation at 23.62 mg/kg administered through oral gavage measured up to 24 hrs by HPLC-MS/MS analysis; type: ADME, organism-based; set-up: dose 23.62 mg/kg, route oral; conditions: in vivo; method in brief: as §4
Liver [11] = experiment: AUC (infinity) in Sprague-Dawley rat liver assessed as 5-FU formation at 23.62 mg/kg administered through oral gavage measured up to 24 hrs by HPLC-MS/MS analysis; type: ADME, organism-based; set-up: dose 23.62 mg/kg, time infinity, route oral; conditions: in vivo; method in brief: as §4
Liver [12] = experiment: AUC (infinity) in Sprague-Dawley rat liver assessed as FdUMP formation at 23.62 mg/kg administered through oral gavage measured up to 24 hrs by HPLC-MS/MS analysis; type: ADME, organism-based; set-up: dose 23.62 mg/kg, time infinity, route oral; conditions: in vivo; method in brief: as §4
[13] = Ratio of FdUMP AUC (infinity) in Sprague-Dawley rat liver to FDUR AUC (infinity) in Sprague-Dawley rat plasma at 23.62 mg/kg administered through oral gavage; type: ADME, organism-based; conditions: in vivo
Plasma [14] = experiment: Cmax in Sprague-Dawley rat plasma assessed as FDUR formation at 23.62 mg/kg administered through oral gavage measured up to 24 hrs by HPLC-MS/MS analysis; type: ADME, organism-based; set-up: dose 23.62 mg/kg, route oral; conditions: in vivo; method in brief: as §4
Plasma [15] = experiment: Cmax in Sprague-Dawley rat plasma assessed as 5-FU formation at 23.62 mg/kg administered through oral gavage measured up to 24 hrs by HPLC-MS/MS analysis; type: ADME, organism-based; set-up: dose 23.62 mg/kg, route oral; conditions: in vivo; method in brief: as §4
Plasma [16] = experiment: AUC (infinity) in Sprague-Dawley rat plasma assessed as FDUR formation at 23.62 mg/kg administered through oral gavage measured up to 24 hrs by HPLC-MS/MS analysis; type: ADME, organism-based; set-up: dose 23.62 mg/kg, time infinity, route oral; conditions: in vivo; method in brief: as §4
Plasma [17] = experiment: AUC (infinity) in Sprague-Dawley rat plasma assessed as 5-FU formation at 23.62 mg/kg administered through oral gavage measured up to 24 hrs by HPLC-MS/MS analysis; type: ADME, organism-based; set-up: dose 23.62 mg/kg, route oral, time infinity; conditions: in vivo; method in brief: as §4

| Structure (SMILES) | half-life [2] | IC50 [3] | Drug metabolism (Liver [7]) | also measured |
| --- | --- | --- | --- | --- |
| Cc1ccccc1C(=O)O [TOLUIC ACID] | – | – | – | Drug metabolism (Liver [1]): metabolite_detected |
| Cc1ccccc1COP(=O)(N[C@@H](C)C(=O)OC(C)C)OC[C@H]1O[C@@H](n2cc(F)c(=O)[nH]c2=O)C[C@@H]1O (stereo partly drawn) | < 0.083 h | 276 µM | – | IC50 [4]: 333 µM; half-life [5]: > 24 h; half-life [6]: > 24 h |
| O=c1[nH]c(=O)n([C@H]2C[C@H](O)[C@@H](COP(=O)(NCc3ccccc3)OCc3cccc(F)c3)O2)cc1F (stereo partly drawn) | > 24 h | 241 µM | 12.5 nmol/min/mg | – |
| O=c1[nH]c(=O)n([C@H]2C[C@H](O)[C@@H](COP(=O)(NCc3ccccc3)OCc3ccccc3F)O2)cc1F (stereo partly drawn) | > 24 h | 155 µM | 34.7 nmol/min/mg | – |
| Cc1ccccc1CO[P@](=O)(N[C@@H](C)C(=O)O)OC[C@H]1O[C@@H](n2cc(F)c(=O)[nH]c2=O)C[C@@H]1O | – | – | – | Drug uptake (Liver [8]): metabolite_detected |
| Cc1cccc(COP(=O)(NCc2ccccc2)OC[C@H]2O[C@@H](n3cc(F)c(=O)[nH]c3=O)C[C@@H]2O)c1 (stereo partly drawn) | > 24 h | 139 µM | 49.4 nmol/min/mg | – |
| CNC(=O)c1cc(Oc2ccc(NC(=O)Nc3ccc(Cl)c(C(F)(F)F)c3)cc2)ccn1 [SORAFENIB] | – | – | – | inhibition in vivo at 60 mg/kg (H22): 50.8%; Activity (Mus musculus): 26.4 g |
| COc1ccccc1COP(=O)(NCc1ccccc1)OC[C@H]1O[C@@H](n2cc(F)c(=O)[nH]c2=O)C[C@@H]1O (stereo partly drawn) | 3.4 h | 6.8 µM | 238.9 nmol/min/mg | – |
| O=c1[nH]c(=O)n([C@H]2C[C@H](O)[C@@H](COP(=O)(NCc3ccccc3)OCc3cccc(Br)c3)O2)cc1F (stereo partly drawn) | > 24 h | 225 µM | 32.8 nmol/min/mg | – |
| O=c1[nH]c(=O)n([C@H]2C[C@H](O)[C@@H](CO)O2)cc1F [FLOXURIDINE] | – | – | – | Cmax (Liver [9]): 60 ng/g; Cmax (Liver [10]): 9 ng/g; AUC (Liver [11]): 232 ng·h/g; AUC (Liver [12]): < 34 ng·h/g; Ratio AUC [13]: < 0.11; Cmax (Plasma [14]): 180 ng/mL; Cmax (Plasma [15]): 169 ng/mL; AUC (Plasma [16]): 308 ng·h/mL; AUC (Plasma [17]): 209 ng·h/mL |
| O=c1[nH]c(=O)n([C@H]2C[C@H](O)[C@@H](COP(=O)(NCc3ccccc3)OCc3cccc([N+](=O)[O-])c3)O2)cc1F (stereo partly drawn) | > 24 h | – | 14.9 nmol/min/mg | – |
| O=c1[nH]c(=O)n([C@H]2C[C@H](O)[C@@H](COP(=O)(NCc3ccccc3)OCc3ccc(Br)cc3)O2)cc1F (stereo partly drawn) | > 24 h | 107 µM | 39.1 nmol/min/mg | – |
